# Test results published in PubChem BioAssay AID588747 (Vanderbilt Specialized Chemistry Center, 2011).
# A number with no mark means an inactive call.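 How the source made its calls: active means a dose-dependent rise in calcium signal, with potency and percent of maximal acetylcholine response fitted; inactive means the rest.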
# Target: Muscarinic acetylcholine receptor M5 (Homo sapiens) (UniProt P08912)
# Experiment: M5 positive allosteric modulation, counter-screen, dose response, counter-screen for M4 PAM project, human, CHO cells, calcium fluorescence (AID 588747)
# Settings: CHO hM5, calcium Fluo-4 fluorescence, ACh EC20 potentiation; series mostly up to 30 µM; percent ACh max response: at the top concentration
# Summary of the method: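 Test system: CHO cells expressing human muscarinic M5 receptor | Buffer or medium: HBSS with HEPES and 2.5 mM probenecid | Doses: Series up to 30 µM, 0.3% DMSO | Schedule: Compound pre-incubation 144 s, EC80 ACh 86 s after EC20, 37 °C | Detection: Fluo-4 calcium fluorescence | Control set: Maximal ACh (1 mM)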
# Chain of Muscarinic acetylcholine receptor M5 (Homo sapiens) (P08912 whole entry, looked up): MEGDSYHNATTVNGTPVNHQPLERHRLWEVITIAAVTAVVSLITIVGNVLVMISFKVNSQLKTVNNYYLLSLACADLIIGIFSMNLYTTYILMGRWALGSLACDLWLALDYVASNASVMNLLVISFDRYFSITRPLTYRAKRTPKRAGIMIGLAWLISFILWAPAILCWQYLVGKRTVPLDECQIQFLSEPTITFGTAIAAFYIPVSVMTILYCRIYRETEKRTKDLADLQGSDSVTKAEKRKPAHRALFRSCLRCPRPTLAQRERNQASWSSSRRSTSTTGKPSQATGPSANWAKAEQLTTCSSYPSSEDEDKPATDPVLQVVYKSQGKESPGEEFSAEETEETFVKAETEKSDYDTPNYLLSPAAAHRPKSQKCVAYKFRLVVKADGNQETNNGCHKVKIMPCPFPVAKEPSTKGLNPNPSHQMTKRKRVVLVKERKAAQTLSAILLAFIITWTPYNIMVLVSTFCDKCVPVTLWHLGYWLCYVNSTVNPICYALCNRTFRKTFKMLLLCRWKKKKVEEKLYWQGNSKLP
row,SMILES,percent ACh max response
1,Cc1nc2sc(C(=O)NCc3ccncn3)c(N)c2c(C)c1Cl,15.2
2,Cc1nc2sc(C(=O)NCCc3ccncc3)c(N)c2c(C)c1Cl,19.3
3,Cc1nc2sc(C(=O)NCc3nccs3)c(N)c2c(C)c1Cl,18.3
4,Cc1nc2sc(C(=O)NC3CC3)c(N)c2c(C)c1Cl,17.9
5,Cc1nc2sc(C(=O)NCc3cccc(F)c3F)c(N)c2c(C)c1Cl,16.2
